# RGS4 act – RGS4 potentiators or activators, primary screen, cell-based, HEK293 M3R inducible RGS4, calcium flux. B-score at 10 µM. AID 463111, 2010. hit rate 0.92% among 310,000. carbachol calcium flux Fluo4; hits give low values;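 active = B-score of the integrated calcium signal more than 4 SD below the library mean, with starting fluorescence not abnormally high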;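 note: negative B-score means reduced calcium response which marks RGS4 activation or potentiation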
#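 Assay system: HEK293 FlpIn-TREx cells, stable M3R, doxycycline-inducible RGS4 / Probe or stimulus: carbachol, ECmax concentration / Times: overnight RGS4 induction, 30 min dye load 37 °C, 20 min compound RT / Signal: kinetic calcium fluorescence imaging with Fluo4-AM dye, 2 µM / Measure: Agonist-evoked peak-minus-minimum fluorescence over baseline, integrated ratio, B score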
# MrgX1 antagonist – antagonists of human MrgX1 receptor, primary screen, HEK293 cells, Fluo-4 calcium flux; Mas-related G-protein coupled receptor member X1 (Homo sapiens), Q96LB2; BAM8-22 antagonism; hits give low values; B-score at 10 µM; hit rate 1.3% among 310,000; AID 588676, 2011;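 active = calcium-response B-score plate-corrected more than 3 library SD below zero, starting fluorescence within 5 deviations, no agonist response on first addition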;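 note: peak minus trough fluorescence over baseline after final BAM8-22 challenge near maximal dose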
# Target sequence (Q96LB2 whole entry, looked up): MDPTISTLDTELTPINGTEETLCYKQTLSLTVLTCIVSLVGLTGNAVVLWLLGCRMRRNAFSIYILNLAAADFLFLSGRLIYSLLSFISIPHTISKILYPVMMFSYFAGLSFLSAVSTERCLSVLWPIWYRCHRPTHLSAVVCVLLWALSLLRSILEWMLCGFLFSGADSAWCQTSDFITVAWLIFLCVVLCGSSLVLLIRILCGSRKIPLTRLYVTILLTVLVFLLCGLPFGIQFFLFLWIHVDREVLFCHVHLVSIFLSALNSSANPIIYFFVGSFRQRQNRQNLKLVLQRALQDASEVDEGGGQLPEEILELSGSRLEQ
# RGS4 inh – RGS4 inhibitors, primary screen, cell-based, HEK293 M3R inducible RGS4, calcium flux. Regulator of G-protein signaling 4 (Homo sapiens), P49798. Fluo-4 calcium flux; hits give high values; triggered by carbachol at its EC20. B-score at 10 µM. hit rate 0.45% among 310,000. AID 463165, 2010;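 active = B-score, a plate-corrected calcium signal, over three deviations above library mean, with baseline fluorescence within five deviations of library mean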;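 note: RGS4 expression induced by doxycycline in cells with stable M3 receptor; B-score is computed from the integrated fluorescence ratio over baseline after carbachol; higher B-score means a larger calcium signal and so more RGS4 inhibition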
# PHOSPHO1 block – PubChem AID 1565. inhibition, % at 13.3 µM. recombinant PHOSPHO1, absorbance phosphatase assay. hit rate 1.1% among 290,000. Phosphoethanolamine/phosphocholine phosphatase (Homo sapiens), Q8TCT1; in the data active = inhibition above about 60%
# Target sequence (Q8TCT1 whole entry, looked up): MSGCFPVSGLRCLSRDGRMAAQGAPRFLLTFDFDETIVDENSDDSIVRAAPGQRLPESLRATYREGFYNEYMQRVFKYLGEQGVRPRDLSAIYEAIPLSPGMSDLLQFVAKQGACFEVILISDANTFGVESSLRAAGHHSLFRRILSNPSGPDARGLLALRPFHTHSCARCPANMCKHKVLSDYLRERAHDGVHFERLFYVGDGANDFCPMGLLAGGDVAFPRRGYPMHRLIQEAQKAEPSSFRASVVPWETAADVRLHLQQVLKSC
# MrgX1 allo act – positive allosteric modulators of MrgX1, primary screen, HEK293 cells, Fluo-4 calcium flux; Mas-related G-protein coupled receptor member X1 (Homo sapiens), Q96LB2; FDSS; hits give high values; B-score at 10 µM; hit rate 0.63% among 310,000; AID 588675, 2011;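 active = plate-corrected calcium response at least 3 library SD above typical, normal starting fluorescence, not activating the receptor alone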;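 note: compound read alongside a low EC10 to EC30 dose of BAM8-22 agonist; peak minus trough fluorescence over baseline measured at the second addition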
# MrgX1 agonist – agonists of human MrgX1 receptor, primary screen, HEK293 cells, Fluo-4 calcium flux; Mas-related G-protein coupled receptor member X1 (Homo sapiens), Q96LB2; Fluo-4 calcium fluorescence, agonist mode; hits give high values; B-score at 10 µM; hit rate 0.44% among 310,000;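 active = calcium response B-score plate-corrected fluorescence ratio at least 3 library SD, with starting fluorescence B-score inside 5 SD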
#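 Test system: HEK293 cells stably expressing human MrgX1 receptor; Input: fifteen thousand cells per well; Dosing: compound delivered in addition one of three; Schedule: overnight seeding, then 1 h dark dye loading; Technique: Fluo-4 NW calcium fluorescence; Measure: B-scored fluorescence response ratio; Controls: positive and negative controls per plate.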
# * hit, by the source's call; i = inactive; / = not tested or not shown. Shown are actives, neighbours in structure and some others; about 4.5% of the full set was active somewhere.
SMILES,RGS4 act,MrgX1 antagonist,RGS4 inh,PHOSPHO1 block,MrgX1 allo act,MrgX1 agonist
Cc1ccc([N+](=O)[O-])cc1N(CC(=O)NC1CCCC1)S(C)(=O)=O,i,i,i,13.2,11.2*,i
Cc1ccc2cc(CN(C(=O)c3ccco3)c3cccc(C)c3C)c(=O)[nH]c2c1,i,i,i,-0.8,i,i
CNC(=O)COc1ccc(S(=O)(=O)Nc2ccc(C)cc2)cc1,i,i,i,36.8,i,i
CCOc1ccccc1/C=N/OCC(=O)NCc1ccc(F)cc1,i,i,i,12.2,i,i
O=C(CN1C2CCCC1CC(NC(=O)C1CCCCC1)C2)Nc1ccccc1 (stereo not drawn),i,i,i,5.8,i,i
COc1ccc(CCNC(=O)CCc2ccc(S(=O)(=O)NC(C)C)cc2)cc1,i,-5.73*,i,-8.9,i,i
CC(=O)Nc1ccc(S(=O)(=O)N2CCN(CC(=O)N3CCOCC3)CC2)cc1,i,i,i,11.7,i,i
COc1cc(-c2nnc(SCC(=O)NC3CCS(=O)(=O)C3)o2)cc(OC)c1OC (stereo not drawn),i,i,i,52.7,i,i
COc1nc(-c2ccc(Cl)cc2)ccc1-c1noc(-c2ccco2)n1,i,i,i,80.4*,i,i
COc1ccc(C(=O)OCC(=O)Nc2ccc3[nH]c(=O)[nH]c3c2)cc1,i,i,i,/,i,i
C=CCn1c(Cc2ccccc2)n[nH]c1=S,i,i,i,27.1,i,i
CCOC(=O)c1cnc2ccc(C(=O)OC)cc2c1Nc1ccc(C(=O)O)cc1,i,i,i,49.9,i,i
CC(=O)c1coc2c1cc(O)c1ccccc12,i,i,i,64.4*,i,i
C#CCOc1c(Br)cc(/C=N/O)cc1OCC,i,i,i,13.3,7.91*,i
CCN1C(=O)CS/C1=C(\C#N)S(=O)(=O)c1ccccc1,i,i,i,-6.6,i,41.5*
CC(C)CN=Cc1c(O)c([N+](=O)[O-])cc2oc3c(c12)CCCC3,i,-6.22*,i,-16.5,i,i
COC(=O)c1ccc(CN2CCC(CO)(CCOc3ccccc3)CC2)cc1,-6.95*,i,i,13.9,i,i
CC(C)c1ccc(NC(=O)c2ccccc2NC(=O)C2CCCCC2C(=O)O)cc1 (stereo not drawn),i,i,i,9.7,i,i
O=C(O)C(c1ccccc1)N1C(=O)/C(=C\c2ccc(O)c(O)c2)SC1=S (stereo not drawn),i,i,i,34.0,i,27.5*
Cc1cc(C)c(NC(=O)CNC(=O)COC(=O)CN2C(=O)NC3(CCCC3)C2=O)c(C)c1,i,i,i,/,i,i
CCCCN(CCCC)CCNC(=O)c1cn(CC)c2ccc(S(=O)(=O)N3CCc4ccccc4C3)cc2c1=O,i,i,i,18.4,i,i
CC(C)c1cn(C2OC(COC(=O)c3ccccc3)C(OC(=O)c3ccccc3)C2OC(=O)c2ccccc2)c(=O)[nH]c1=O (stereo not drawn),i,i,i,/,i,i
CCOC(=O)C1(CCOc2ccccc2)CCN(Cc2cccc3nonc23)CC1,i,i,i,60.1*,i,i
CC(=O)Nc1ccc(/C=N\NC(=O)CNS(=O)(=O)c2ccc([N+](=O)[O-])cc2)cc1,i,i,i,-98.9,i,i
COC(=O)c1ccccc1NC(=O)CNC(=O)c1ccc(OC)c(OC)c1,i,i,i,34.2,i,i
SMILES,RGS4 act,MrgX1 antagonist,RGS4 inh,PHOSPHO1 block,MrgX1 allo act,MrgX1 agonist
Cn1c(-c2c(N)n(CCCc3ccccc3)c3nc4ccccc4nc23)nc2ccccc21,i,/,i,27.4,/,/
COc1cc2nc(Nc3cccc(F)c3)nc(N)c2cc1OC,-7.05*,i,i,51.3,i,i
CC1(C)CC(=O)C(C(c2cc([N+](=O)[O-])ccc2Cl)C2C(=O)CC(C)(C)CC2=O)C(=O)C1,i,i,i,/,i,i
Cn1c(Cn2c(C(F)(F)F)nc3ccccc32)nc2ccccc21,i,-4.91*,i,20.4,i,i
O=C(NC(=S)Nc1ccc(Cc2ccncc2)cc1)c1ccccc1F,i,i,i,62.9*,i,i
COc1ccc2noc3c2c1C(=O)c1ccccc1-3,-7.2*,i,i,/,i,i
COc1ccc(/C=C/C(=O)C2CC2)cc1COc1c(C)cccc1C,-8.53*,i,i,-14.5,i,i
COC(=O)c1c(NC(=O)CSc2nnc(-c3ccco3)n2C)sc(C)c1C,i,i,i,3.4,i,i
CCN1CCN(Cc2ccc(NC(=O)c3ccc(C)c(NC(=O)C(=O)c4c[nH]c5ccccc45)c3)cc2C(F)(F)F)CC1,-8.76*,i,i,-7.3,i,i
O=C(Nc1nccs1)c1cccc(N2C(=O)c3cccc4c([N+](=O)[O-])ccc(c34)C2=O)c1,i,i,i,78.0*,i,i
CCOC(=O)c1ccc(NC(=O)CN2CCN(C(=O)c3ccco3)CC2)cc1,i,i,i,75.0*,i,i
COc1ccc(S(=O)(=O)N2CCC(C(=O)NC3CC(C)(C)NC(C)(C)C3)CC2)cc1,i,i,i,69.7*,i,i
CNC(=S)N/N=C/c1ccc(N(C)C)cc1,i,i,i,60.8*,i,i
O=C1c2cccnc2C(=O)N1Cc1ccc(S(=O)(=O)N2CCOc3ccccc32)cc1,i,i,i,6.3,i,i
Cc1cc(=O)oc2cc(OCC(=O)NC3CCCCC3)ccc12,i,i,i,41.6,i,i
CN(C(=O)/C=C/c1ccc2c(c1)OCO2)c1ccccc1,i,i,i,2.4,9.1*,i
Cc1nn(-c2ccc(Cl)cc2)c(Cl)c1/C=N/NC(=O)c1ccc(NS(=O)(=O)c2cccs2)cc1,i,i,i,/,13.1*,i

# Assay outcomes from PubChem BioAssay.
